The nature of this data set: Toxicity liver stage against HepG2, at 10uM. The note with it: human, HepG2-A16-CD81EGFP cells; read-out: INHIBITION
Further details: test concentration 10 uM, cell line HepG2-A16-CD81EGFP. It counts as cell-based. An outline of the steps: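 Uninfected HepG2-A16-CD81EGFP cells, 3 × 10^3 per well, 1536-well, plated on prespotted compound at 10 μM final, parasite-free screening media added to match infected plates; puromycin 10 μM positive, DMSO 0.5% negative; run in parallel with 48 h PbLuc assay at 37 °C, 5% CO2; viability by CellTiter-Glo luminescence, normalized to controls.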
Consider `COc1ccc(N2CCC(N3C[C@H](NC(C)=O)[C@@H](C(C)C)C3)CC2)cc1`, for which the cytotoxicity at 10 µM was -9.92%. In the case of `CCOCCN1Cc2ncn(C)c2C(COCC2CCOCC2)C1` (stereo not drawn) it was -70.6%; in that of `O=C1CN(C(=O)C2CN(c3cccc(F)c3)CCO2)CCN1` (stereo not drawn), 5.37%.

With `CCC(=O)NCCNC(=O)c1nn(C)c(C)c1Cl`, the cytotoxicity at 10 µM amounted to 5.05%. In the case of `CC(=O)N1CCC(c2cccc(Oc3ccccc3)n2)CC1` it was -0.0757%. With `CC(C)N1CCC2(C=C(C(=O)N(C)C)c3ccccc32)CC1` the figure was 1.24%; with `COc1ccccc1CN1CCC(c2nn(CCN)c3nccnc23)C1` (stereo not drawn), -32.7%. With `Cn1cc(C[C@H]2[C@@H](OCC3CC3)CCN2C(=O)c2ccc[nH]2)cn1` the figure was -72.7%; with `CCOCc1cccc(S(=O)(=O)Nc2ncc(C)s2)c1`, 6.38%; with `Cc1ccc(CN2CCc3c(C(=O)N(C)C)n[nH]c3C2)o1`, 2.14%. Turning to `CCc1nc(CN2CCCN(C(=O)CCSC)CC2)cs1`, the cytotoxicity at 10 µM was -5.41%. Turning to `CC(NC(=O)NCc1cccc(CN2CCCC2)c1)c1nccs1` (stereo not drawn), the cytotoxicity at 10 µM was -7.43%. With `N#Cc1ccccc1N1CCCN(C(=O)NCc2cc[nH]n2)CC1`, the cytotoxicity at 10 µM came out at 0.428%.

For the compound `CCNC(=O)NCc1ccnc(N(C)C)n1`, the cytotoxicity at 10 µM is -0.786%. In the case of `O=C(COCC1CC1)Nc1cc(S(=O)(=O)NC2CC2)ccc1F` it was -7.63%; in that of `CN(C)C(=O)c1cccc(CNc2ccc(C#N)cn2)c1`, -4.73%.

On to `Cc1ccc(C)c(NC(=O)C(C)N2CCCN(c3nccs3)CC2)c1` (stereo not drawn), for which the cytotoxicity at 10 µM was -19.8%. For the compound `CCOCC1c2c(ncn2C(C)C)CCN1C(=O)CC` (stereo not drawn), the cytotoxicity at 10 µM came out at 4.17%. In the case of `CC(=O)NCc1ccc(C(=O)Nc2ccc3c(c2)C(=O)NC3)cc1` it was 0.202%; in that of `O=C1N(C2CCCCC2)CCCC12CCN(S(=O)(=O)c1cccnc1)C2` (stereo not drawn), 6%. With `COCCCNC(=O)CN(C)C(=O)c1cc(C)sc1C` the figure was -2.58%; with `CC1CCCN(CCNC(=O)c2scnc2Cl)C1` (stereo not drawn), -6.06%; with `COc1ccc2c(c1)CCCN2Cc1nc2c(cnn2C)c(=O)[nH]1`, -3.3%. With `CN(C(=O)CCc1nc(C2CC2)no1)c1cc(C#N)c2ccccc2n1` the figure was 0.55%; with `CC(NC(=O)N1CCCN(C)CC1)c1ccc(S(N)(=O)=O)cc1` (stereo not drawn), -11.7%; with `O=C1CC(c2ncc(-c3ccc4c(c3)OCCO4)[nH]2)CN1C1CCCC1` (stereo not drawn), 10.8%. `CCOCCN1CCN(Cc2nnc(C3CC3)o2)CC1`: the cytotoxicity at 10 µM is 1.95%. With `CCn1ccnc1C1CCN(Cc2cccc(C)n2)CC1` the figure was -7.93%; with `CCc1cnc(CN(C)C2CCN(CC(=O)Nc3nccs3)C2)o1` (stereo not drawn), -18.7%; with `COc1cccc(COCC(=O)N2CCCC(n3cccn3)C2)c1` (stereo not drawn), -0.363%. With `Cc1ccc(-c2ccc(Cl)nn2)cc1S(N)(=O)=O`, the cytotoxicity at 10 µM was -12.3%. With `CN(CCc1ccccn1)C1CCCN(Cc2noc(C3CC3)n2)C1` (stereo not drawn) the figure was 11.6%; with `CC(C)COCC(NC(=O)c1cnccn1)c1ccco1` (stereo not drawn), -13.8%; with `O=C1NCCN(CC2CC2)C12CCN(Cc1ccccc1)CC2`, -78.7%. With `CC[C@H](C)[C@H](NC(=O)c1ccc(-n2cnnn2)cc1)C(=O)OC` the figure was 9.09%; with `CCCc1nc2c(c(C)c(C)n2CCN(C)C)c(N)c1CC`, 12.9%. With `Cc1cc(C)c2cc(CNCc3ccccc3)c3nn(C)c(=O)n3c2c1` the figure was -1.47%; with `CCNc1cc2c(nn1)CCN(C(=O)c1ccsc1)C2`, -13.7%. On to `Cc1ccc(N2N=C(C(N)=O)S(=O)(=O)c3cccnc32)cc1`, for which the cytotoxicity at 10 µM stood at 4.28%. In the case of `O=C(Cc1ccon1)N1CCN(c2ccncc2Cl)CC1`, the cytotoxicity at 10 µM was -2.47%. `FC(F)(F)c1cccc(C2(CNCc3cc[nH]c3)CCOCC2)c1`: the cytotoxicity at 10 µM was -6.76%. In the case of `O=C1CSC(c2cccnc2)c2c(n(C3CCOCC3)[nH]c2=O)N1` (stereo not drawn) it was -7.95%; in that of `COc1ncccc1-c1cc(C(=O)NC2CC2)ccn1`, -11.8%; in that of `Nc1nccnc1C(=O)N1CC(OCc2cccc3ccccc23)C1`, 7.39%. Consider `CC1=C(C(=O)N2CCOC(Cc3cccc(C(F)(F)F)c3)C2)OCCO1` (stereo not drawn), for which the cytotoxicity at 10 µM was determined as 5.31%. Regarding `Cc1nc2ccccc2nc1CN1CCCC1Cn1cncn1` (stereo not drawn), the cytotoxicity at 10 µM was -1.28%. In the case of `Cn1ccnc1-c1ccc(NCCC2COc3ccccc3O2)nn1` (stereo not drawn) it was 9.56%; in that of `O=C(Nc1cccnc1)[C@H]1C[C@@H]2CCN(c3nncs3)C[C@H]2O1`, -13.3%.

Consider `CC(C)c1ncc2c(n1)CN(Cc1ccc(C(N)=O)cc1)CC2`, for which the cytotoxicity at 10 µM was -14.2%. In the case of `CCC(CC)C(=O)NCCC(=O)N1CCN(c2ccccn2)CC1` it was 4.65%; in that of `CN1CCCN(c2nccc(-c3c[nH]nc3C3CCCCC3)n2)CC1`, 0.746%; in that of `Cc1ccc(NS(=O)(=O)c2cc3c(c(C(=O)O)c2)OCCO3)cc1C`, -15.3%. Take `CC(C)c1cc(Br)ccc1NC(=O)NC(C)(CO)CO`: the cytotoxicity at 10 µM amounted to 9.83%. For `Cc1cc(C(=O)N2CCNC(=O)C2)c(C)n1CC(F)(F)F`, the cytotoxicity at 10 µM was found to be 0.962%.

On to `O=C(NCCn1ccc(-c2ccccn2)n1)c1ccncc1`, for which the cytotoxicity at 10 µM was -20.7%. As for `CN(C)C(=O)N1CC[C@@H](c2ccc3ccccc3c2)[C@H](O)C1`, the cytotoxicity at 10 µM was -5.81%.

As for `O=C1NCCCCC1NS(=O)(=O)N1CCCCC1` (stereo not drawn), the cytotoxicity at 10 µM turned out to be 1.48%.

Take `CNC(=O)CN1CCC(CN(C)Cc2ccccc2N(C)C)CC1`: the cytotoxicity at 10 µM was -6.23%. With `CN1CCC2(CCN(c3ncc(F)cn3)CC2)C1=O` the figure was 0.411%; with `O=C1CCCN1c1cccc(CNCc2cc(F)ccc2F)c1`, 15.8%; with `OCCN1CCN(CCOCC(F)(F)F)CC1`, -4.47%.

Take `O=C(c1ccc(-n2cnnc2)cc1)N1CCCC(n2ccnc2)C1` (stereo not drawn): the cytotoxicity at 10 µM was -10.7%.

Turning to `COCCN1CCO[C@@H]2CN(Cc3cc(OC)cc(OC)c3)C[C@@H]2C1`, the cytotoxicity at 10 µM is 38.8%.

Consider `NC(=O)Cn1cc(NC(=O)N2CCCC2)cn1`, for which the cytotoxicity at 10 µM was -8.67%. In the case of `O=C(O)C[C@@H]1CCN(C(=O)c2cccs2)C[C@@H]1CCN1CCCCC1` it was 2.4%. In the case of `Cc1cccc(NC(=O)C(C)Nc2cccc(CN3CCOC3=O)c2)c1` (stereo not drawn), the cytotoxicity at 10 µM is 6.92%. Regarding `COCCC(=O)N1CCN(CC2CC2)c2ccccc21`, the cytotoxicity at 10 µM was -4.5%.

With `O=C(NCC1CCS(=O)(=O)C1)c1sccc1-c1ccc(F)cc1` (stereo not drawn), the cytotoxicity at 10 µM is -1.79%. In the case of `Cc1ccc(CN2CC(C(=O)N3CCCC3)C3(CCOCC3)C2)s1` (stereo not drawn) it was -0.152%; in that of `COc1ccc(C(O)CN2CC(n3nc(C)cc3C)C2)cc1` (stereo not drawn), -15.3%. As for `Cn1cc(N2CCC3(CCCN(C(=O)c4ccnn4C)C3)C2=O)cn1` (stereo not drawn), the cytotoxicity at 10 µM was -1.55%. With `CCCOc1ccccc1C(N)CC(C)C` (stereo not drawn) the figure was -0.595%; with `CN(C)Cc1cn(CC2CCCN(c3nccc4occc34)C2)nn1` (stereo not drawn), -9.67%; with `CC(=O)c1cccc(NC(=O)Cn2cnc(-c3cccs3)cc2=O)c1`, -4.44%. Turning to `Cc1noc([C@]23COC[C@H]2CN(C(=O)Cc2ccsc2)C3)n1`, the cytotoxicity at 10 µM was -95.9%. For `CCCOC(=O)N1CCc2cccc(S(=O)(=O)N3CCOCC3)c2C1`, the cytotoxicity at 10 µM was -6.85%. On to `NS(=O)(=O)c1cnc(NCC2(c3cccc(F)c3)CCOCC2)s1`, for which the cytotoxicity at 10 µM is -5.71%. In the case of `CN(Cc1cccs1)c1cc(N2CCCC2CO)ncn1` (stereo not drawn) it was 1.26%; in that of `O=C(NC[C@]12COC[C@H]1CN(Cc1nccs1)C2)c1ccsc1`, 4.09%; in that of `CN(C)C[C@@H]1CN(C(=O)Cc2cccc(O)c2)C[C@@H]1CO`, 1.92%. As for `Cc1nc(CN2CCCN(C(=O)c3ccn(C)c(=O)c3)CC2)cs1`, the cytotoxicity at 10 µM is -12.7%. Consider `COc1ccc(CN2CCc3ncnc(OC(C)C)c3CC2)cc1`, for which the cytotoxicity at 10 µM was -1.99%. With `CC(NC(=O)Nc1nccs1)c1cccnc1` (stereo not drawn) the figure was -8.81%. `CCc1noc(-c2cccc(C(=O)O)c2)n1`: the cytotoxicity at 10 µM was -8.24%. With `O=S(=O)(Cc1ccc(F)c(Cl)c1)NCCOc1cccnc1` the figure was -49.9%; with `Cn1nccc1C1CCN(Cc2cnn(-c3ccccc3)n2)CC1`, 27.2%. Regarding `O=C(CCn1cccn1)NCCOc1ccc2c(c1)OCO2`, the cytotoxicity at 10 µM was -5.01%.

Consider `CCc1cc(C(F)(F)F)n2nc(C3CCCN3C(=O)COC)cc2n1` (stereo not drawn), for which the cytotoxicity at 10 µM is 3.01%. Regarding `O=S(=O)(c1ccc(F)cc1)N1CCCCC1c1cc[nH]n1` (stereo not drawn), the cytotoxicity at 10 µM was -3.55%. Consider `COCCc1noc(CN2C(=O)OC[C@@H]2C(C)C)n1`, for which the cytotoxicity at 10 µM is -8.93%. With `COCc1csc(NC(=O)NCc2ccc(C)s2)n1` the figure was 2.44%; with `CC(=O)c1c(F)cccc1NC1CCN(C(=O)C2CCCCC2)CC1`, 20.7%; with `CNc1cccc(CC2COCCN(C(=O)c3cccnc3)C2)n1` (stereo not drawn), -1.99%.

Consider `O=C(CC1CCCC1)N1CCCC1c1nc(O)cc(-c2ccccn2)n1` (stereo not drawn), for which the cytotoxicity at 10 µM was -3.73%. For `CN1CC[C@]2(CN(Cc3cccs3)C[C@H]2c2ccccc2)C1=O`, the cytotoxicity at 10 µM is 9.82%. In the case of `COc1nc(C)c(C(=O)N2CCC(C(O)Cc3ccccc3)CC2)s1` (stereo not drawn) it was 4.18%; in that of `CC(C)(C)C(=O)N1CCCC1c1nccnc1Cl` (stereo not drawn), 2.83%. In the case of `Cc1ccc(C(=O)N2CCCC(CNS(=O)(=O)C(C)C)C2)cc1` (stereo not drawn) it was -1.42%.

Values taken from ChEMBL document CHEMBL4513216, “Probing the Open Global Health Chemical Diversity Library for Multistage-Active Starting Points for Next-Generation Antimalarials” (ACS Infect Dis, 2020).
